{"source": "ChEMBL document CHEMBL1123795", "about": "“Inhibitors of dopamine beta-hydroxylase. 3. Some 1-(pyridylmethyl)imidazole-2-thiones” (J Med Chem, 1987)", "key": {"Rattus norvegicus [1]": {"tested_on": "Rattus norvegicus", "assay": "Percent increase in DA/NE ratio was determined from assay of DA and NE in the mesenteric artery of spontaneously hypertensive rat after two doses for 50 mg/kg peroral administration", "format": "functional", "details": "route oral", "method_in_brief": "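SHR received two 50 mg/kg doses 18 h apart as suspensions in a 5% PEG 400, 1% methocel vehicle. DA and NE were then assayed in mesenteric artery. The percent change in DA/NE ratio (±SEM) was expressed relative to vehicle-dosed controls.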"}, "Rattus norvegicus [2]": {"tested_on": "Rattus norvegicus", "assay": "Antihypertensive activity was determined by decrease in blood pressure response in spontaneously hypertensive rat was determined after intraperitoneal administration at a dose of 50 mg/kg", "format": "functional", "method_in_brief": "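SHR received a single 50 mg/kg ip dose given as a solution in 20% DMF. Blood pressure was read 2 h after dosing, and the reduction (±SEM) was expressed relative to vehicle-dosed control animals.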"}, "[3]": {"target": "T1, Dopamine beta-hydroxylase (Rattus norvegicus, UniProt Q05754)", "T1 sequence (Q05754 whole entry)": "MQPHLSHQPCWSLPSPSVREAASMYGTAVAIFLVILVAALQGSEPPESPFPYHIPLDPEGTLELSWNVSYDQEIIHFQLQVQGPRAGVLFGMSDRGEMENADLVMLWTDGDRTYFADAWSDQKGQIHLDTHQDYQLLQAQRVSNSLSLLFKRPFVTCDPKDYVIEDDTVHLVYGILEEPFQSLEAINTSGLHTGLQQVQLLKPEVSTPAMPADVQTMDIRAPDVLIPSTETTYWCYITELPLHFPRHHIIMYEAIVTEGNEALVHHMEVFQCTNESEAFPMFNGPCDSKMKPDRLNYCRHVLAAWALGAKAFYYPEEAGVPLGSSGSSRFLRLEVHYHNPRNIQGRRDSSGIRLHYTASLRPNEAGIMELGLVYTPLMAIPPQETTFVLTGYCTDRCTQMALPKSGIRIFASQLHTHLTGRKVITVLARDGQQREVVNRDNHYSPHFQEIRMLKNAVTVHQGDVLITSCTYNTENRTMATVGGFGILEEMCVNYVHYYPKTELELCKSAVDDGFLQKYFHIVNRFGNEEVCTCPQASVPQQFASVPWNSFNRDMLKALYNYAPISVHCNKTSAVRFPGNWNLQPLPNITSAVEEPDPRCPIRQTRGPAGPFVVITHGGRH", "assay": "Inhibition of Dopamine beta hydroxylase in spontaneously hypertensive rats; Value ranges from 0.4-1.1"}, "[4]": {"target": "T1, Dopamine beta-hydroxylase", "assay": "Inhibition of Dopamine beta hydroxylase in spontaneously hypertensive rats; Value ranges from 76-220"}, "[5]": {"target": "T1, Dopamine beta-hydroxylase", "assay": "Inhibition of Dopamine beta hydroxylase in spontaneously hypertensive rats; Value range from 8.9-13"}, "[6]": {"target": "T1, Dopamine beta-hydroxylase"}, "[7]": {"target": "T2, Dopamine beta-hydroxylase (Rattus norvegicus) (UniProt Q05754)", "T2 sequence (whole entry)": "T1 sequence (Q05754 whole entry)", "assay": "Inhibition of Dopamine beta hydroxylase in spontaneously hypertensive rats at a concentration of 10e-4", "method_in_brief": "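The DBH assay was run in vitro, with percent inhibition of product formation versus control measured at 10⁻⁴ M compound.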"}, "[8]": {"target": "T1, Dopamine beta-hydroxylase", "assay": "Inhibition of Dopamine beta hydroxylase in spontaneously hypertensive rats; Value ranges from 21-35"}, "[9]": {"target": "T1, Dopamine beta-hydroxylase", "assay": "Inhibition of Dopamine beta hydroxylase in spontaneously hypertensive rats; Value ranges from 89-121"}, "[10]": {"target": "T1, Dopamine beta-hydroxylase", "assay": "Inhibition of Dopamine beta hydroxylase in spontaneously hypertensive rats; Value ranges from 1.3-4.6"}}}
{"smiles": "CCCCc1ccc(C(=O)O)nc1", "note": "[FUSARIC ACID]", "values": [{"measurement": "Increase", "setting": "Rattus norvegicus [1]", "result": 80, "unit": "%"}, {"measurement": "Decrease in blood pressure", "setting": "Rattus norvegicus [2]", "result": 54, "unit": "mmHg"}, {"measurement": "IC50", "setting": "[3]", "result": 0.7, "unit": "µM"}]}
{"smiles": "Sc1nccn1Cc1ccccn1", "values": [{"measurement": "Increase", "setting": "Rattus norvegicus [1]", "result": 141, "unit": "%"}, {"measurement": "Decrease in blood pressure", "setting": "Rattus norvegicus [2]", "result": 35, "unit": "mmHg"}, {"measurement": "IC50", "setting": "[4]", "result": 131, "unit": "µM"}]}
{"smiles": "S=c1[nH]ccn1Cc1ccccc1", "values": [{"measurement": "IC50", "setting": "[5]", "result": 11, "unit": "µM"}]}
{"smiles": "Fc1cc(F)cc(Cn2cc[nH]c2=S)c1", "values": [{"measurement": "Increase", "setting": "Rattus norvegicus [1]", "result": 407, "unit": "%"}, {"measurement": "Decrease in blood pressure", "setting": "Rattus norvegicus [2]", "result": 50, "unit": "mmHg"}, {"measurement": "IC50", "setting": "[6]", "result": 1.2, "unit": "µM"}]}
{"smiles": "Sc1nccn1Cc1ccncc1", "values": [{"measurement": "Increase", "setting": "Rattus norvegicus [1]", "result": 49, "unit": "%"}, {"measurement": "Decrease in blood pressure", "setting": "Rattus norvegicus [2]", "result": 38, "unit": "mmHg"}, {"measurement": "inhibition", "setting": "[7]", "result": 17, "unit": "%"}]}
{"smiles": "COc1ccc(Cn2ccnc2S)cn1", "values": [{"measurement": "inhibition", "setting": "[7]", "result": 17, "unit": "%"}]}
{"smiles": "Oc1ccc(Cn2ccnc2S)nc1", "values": [{"measurement": "Decrease in blood pressure", "setting": "Rattus norvegicus [2]", "result": 22, "unit": "mmHg"}, {"measurement": "IC50", "setting": "[8]", "result": 27, "unit": "µM"}]}
{"smiles": "Oc1ccc(Cn2ccnc2S)cn1", "values": [{"measurement": "inhibition", "setting": "[7]", "result": 7, "unit": "%"}]}
{"smiles": "Sc1nccn1Cc1cccnc1", "values": [{"measurement": "Increase", "setting": "Rattus norvegicus [1]", "result": 52, "unit": "%"}, {"measurement": "Decrease in blood pressure", "setting": "Rattus norvegicus [2]", "result": 34, "unit": "mmHg"}, {"measurement": "IC50", "setting": "[9]", "result": 104, "unit": "µM"}]}
{"smiles": "Oc1ccc(Cn2cc[nH]c2=S)cc1", "values": [{"measurement": "Increase", "setting": "Rattus norvegicus [1]", "result": 95, "unit": "%"}, {"measurement": "Decrease in blood pressure", "setting": "Rattus norvegicus [2]", "result": 22, "unit": "mmHg"}, {"measurement": "IC50", "setting": "[10]", "result": 2.6, "unit": "µM"}]}
